# Sampled rows, rich in hits. Any-hit rate of the full collection: about 3.5%.
# MrgX1 allo act: allosterically activates human MrgX1 receptor signaling; Q96LB2; MrgX1-HEK293, Fluo-4 calcium flux, FDSS; stronger effect = higher value; B-score at 10 µM; 310,000 tested, 0.63% active; AID 588675;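 active = plate-corrected calcium response at least 3 library SD above typical, normal starting fluorescence, not activating the receptor alone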;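 also: compound read alongside a low EC10 to EC30 dose of BAM8-22 agonist; peak minus trough fluorescence over baseline measured at the second addition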
# Target sequence (Q96LB2 whole entry, looked up): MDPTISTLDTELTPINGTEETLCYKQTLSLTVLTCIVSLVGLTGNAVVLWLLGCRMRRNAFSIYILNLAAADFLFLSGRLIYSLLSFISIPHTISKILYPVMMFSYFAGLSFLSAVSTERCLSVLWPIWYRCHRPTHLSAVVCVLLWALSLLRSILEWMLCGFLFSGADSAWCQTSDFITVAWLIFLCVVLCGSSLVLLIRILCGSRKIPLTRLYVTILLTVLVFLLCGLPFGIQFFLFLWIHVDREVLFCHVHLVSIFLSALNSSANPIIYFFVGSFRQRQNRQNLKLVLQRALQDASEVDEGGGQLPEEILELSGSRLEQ
# RGS4 act: RGS4 potentiation or activation. 310,000 tested, 0.92% active. B-score at 10 µM. HEK293 M3R/inducible RGS4, carbachol calcium flux Fluo4; stronger effect = lower value;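 active = B-score of the integrated calcium signal more than 4 SD below the library mean, with starting fluorescence not abnormally high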;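 also: negative B-score means reduced calcium response which marks RGS4 activation or potentiation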
#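 System – HEK293 FlpIn-TREx cells, stable M3R, doxycycline-inducible RGS4 · Reagent – ECmax carbachol challenge · Times – compound preincubation 20 min at room temperature before agonist · Technique – Fluo4 fluorescence kinetic imaging of calcium · Measure – B score of integrated Fluo4 ratio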
# MrgX1 ag: human MrgX1 receptor agonism, primary screen; Q96LB2; MrgX1-HEK293 cells, Fluo-4 calcium fluorescence, agonist mode; stronger effect = higher value; B-score at 10 µM; 310,000 tested, 0.44% active; AID 588627;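 active = calcium response B-score plate-corrected fluorescence ratio at least 3 library SD, with starting fluorescence B-score inside 5 SD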
#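 Material – MrgX1-expressing HEK293 cells · Input – 15,000 cells seeded per well · Dosing – compound as first of three additions · Times – overnight seeding, then 1 h dark dye loading · Measured by – kinetic Fluo-4 NW fluorescence of intracellular calcium · Read-out – B-scored fluorescence response ratio · Benchmarks – positive and negative control wells on each plate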
# RGS4 inh: inhibitors of human RGS4; HEK293 M3R/RGS4 inducible, Fluo-4 calcium flux; stronger effect = higher value; triggered by carbachol at its EC20; AID 463165; P49798; B-score at 10 µM; 310,000 tested, 0.45% active;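 active = B-score, a plate-corrected calcium signal, over three deviations above library mean, with baseline fluorescence within five deviations of library mean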;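 also: RGS4 expression induced by doxycycline in cells with stable M3 receptor; B-score is computed from the integrated fluorescence ratio over baseline after carbachol; higher B-score means a larger calcium signal and so more RGS4 inhibition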
# Target sequence (P49798 whole entry, looked up): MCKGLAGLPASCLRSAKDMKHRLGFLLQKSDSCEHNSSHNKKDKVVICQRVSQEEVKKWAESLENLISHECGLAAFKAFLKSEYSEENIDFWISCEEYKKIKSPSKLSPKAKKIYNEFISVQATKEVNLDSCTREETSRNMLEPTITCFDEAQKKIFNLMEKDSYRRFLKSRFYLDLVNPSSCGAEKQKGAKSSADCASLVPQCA
# MrgX1 antag: human MrgX1 receptor antagonism, primary screen; MRGX1-HEK293 calcium flux, Fluo-4, BAM8-22 antagonism; stronger effect = lower value; B-score at 10 µM; 310,000 tested, 1.3% active;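 active = calcium-response B-score plate-corrected more than 3 library SD below zero, starting fluorescence within 5 deviations, no agonist response on first addition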;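 also: peak minus trough fluorescence over baseline after final BAM8-22 challenge near maximal dose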
# Numbers stand for hits; n = inactive; x = no result given; ! = not active in a repeat.
SMILES,MrgX1 allo act,RGS4 act,MrgX1 ag,RGS4 inh,MrgX1 antag
COc1ccc(C(=O)C2CCCN(C3CSCCSC3)C2)cc1OC (stereo unspecified),n,-7.5,n,n,n
CCN1CCN(C(=O)COc2ccc3c(c2)C(=O)CC2(CCN(C(C)=O)CC2)O3)CC1,n,n,n,n,n
COc1ccc(-n2c(/C=C/c3ccc(O)c(OC)c3)nc3ccccc3c2=O)cc1,n,n,n,n,n
O=[N+]([O-])c1ccc(-[n+]2c(-c3ccccc3)cc(-c3ccccc3)cc2-c2ccccc2)cc1,8.4,n,n,n,n
Cc1ccc(-c2nc3ccccc3c(=O)n2-c2cc(C)ccn2)cc1,n,n,n,n,n
C=CCSc1nc2c(c(-c3ccsc3)c1C#N)CN(C)CC2,n,n,n,n,n
Cc1c(C(=O)N2CCC3(CC2)OCCO3)oc2ccccc12,n,n,n,n,n
O=C1OC(c2ccc([N+](=O)[O-])cc2)=N/C1=C/N1CC2CC(C1)c1cccc(=O)n1C2 (stereo unspecified),n,n,57.3,n,n
C=C1C(=O)O[C@@H]2C[C@@H](C)[C@@H]3C4OC4C(=O)[C@@]3(C)[C@@H](O)[C@H]12 (stereo partly specified),n,n,n,5.2,n
O=C(Nc1ccc(Cl)cc1)OC1CN2CCC1CC2 (stereo unspecified),n,n,n,n,n
O=c1c2ccccc2nc(-c2cccs2)n1-c1ccccc1,n,n,n,n,n
NC(N)=N/N=C/c1ccc(N(c2ccccc2)c2ccccc2)cc1,n,-8.3,n,n,n
Cc1cc(-c2ccccc2)cc(-c2ccccc2)[n+]1CCc1ccccc1,n,-8.18,n,n,-4.63
Cc1cccc(N2C(=O)NC(=O)/C(=C\c3ccc4c(c3)CCCN4Cc3ccccc3)C2=O)c1,12,n,n,n,n
N#CC(C#N)=Cc1ccc(N2CCOCC2)cc1,n,n,n,n,n
C[n+]1c(-c2ccccc2)cc(-c2ccc(O)cc2)cc1-c1ccccc1,n,n,n,n,n
CN1C2CCC1CC(OC(=O)c1ccc(Cl)cc1)(C(=O)O)C2 (stereo unspecified),n,n,n,n,n
COc1ccccc1/C=N/N=C(/N)N[N+](=O)[O-],n,n,n,n,-7.7
CC[N+](CC)(CC)CCCOC(=O)C(O)(c1ccccc1)C1CCCCC1 (stereo unspecified),n,-8.21,n,n,n
COc1ccc(OCC(=O)N2CCCC(N3CCN(c4ccccc4C)CC3)C2)cc1 (stereo unspecified),n,n,n,n,n
NC(N)=N/N=C/c1cn(-c2ccccc2)nc1-c1cccs1,n,n,43.7,n,n
CN(C)CC#CCC(O)(c1ccccc1)C1CCCC1 (stereo unspecified),n,n,n,n,n
CCCC[N+]12CCC(CC1)C(=C(c1ccccc1)c1ccccc1)C2,n,-8.6,n,n,n
CN=C1CN(O)C(c2ccccc2)=c2cc(Cl)ccc2=N1,9.57,n,n,n,n
Cc1cc(O)c2c(C)c(CC(=O)N3C[C@H]4C[C@@H](C3)c3cccc(=O)n3C4)c(=O)oc2c1,n,n,n,n,-5.2
SMILES,MrgX1 allo act,RGS4 act,MrgX1 ag,RGS4 inh,MrgX1 antag
OC(c1ccccc1)(c1ccccc1)C1CN2CCC1CC2 (stereo unspecified),n,-7.5,n,n,n
CN1CCN(c2cccc3c2C(=O)c2ccccc2C3=O)CC1,x,n,x,n,x
COc1c(C=C2C(=O)NC(=O)NC2=O)c(CCN(C)C(=O)c2ccccc2)cc2c1OCO2,n,n,n,n,n
Cc1ccc(-n2c(O)c(C=NCc3ccco3)c(=O)[nH]c2=S)cc1C,n,n,n,n,n
CCOC(=O)c1c(-n2c(C)cc(C=C3C(=O)NC(=S)NC3=O)c2C)sc2c1CCCC2,n,n,28.3,n,n
CCCCC/C(=N\O)c1c[nH]c2ccccc12,n,n,n,n,-6.6
COc1ccc(/C=C/C(=O)NC(=S)N2C[C@H]3C[C@H](C2)c2cccc(=O)n2C3)cc1OC,n,n,n,n,n
CCCCCCOc1ccc(CN2CCN(CC)CC2)cc1,n,-7.1,n,n,n
O=C(COc1ccccc1)N1CCN(CC2CC=CCC2)CC1 (stereo unspecified),n,n,n,n,n
COc1cccc(C2CCN(CC(=O)Nc3cc(Cl)ccc3OC)CC2O)c1 (stereo unspecified),n,n,n,n,n
Cc1ccc(NP(=O)(Oc2ccccc2F)Oc2ccccc2F)cc1C,n,n,n,n,n
CN(C)C=C1C(=O)N(C2CCCCC2)C(=O)N(C2CCCCC2)C1=O,n,n,52,n,n
O=C1C2CCN(CC2)C1Cc1ccc(OCc2ccccc2)cc1 (stereo unspecified),n,n,n,n,n
CCN(CC)S(=O)(=O)N1CCC(C(=O)N2CCC3(CC2)OCCO3)CC1,n,n,n,n,n
CCN(CC)c1ccc(N=Cc2c(O)n(Cc3ccccc3)c(=O)[nH]c2=O)cc1,n,-7.3!,n,n,n
O=C1NC(=O)N(c2ccccc2)C(=O)/C1=C/c1coc2ccc(O)cc2c1=O,n,n,27,n,n
CCCNC(=O)c1c(N)n(CC2CCCO2)c2nc3ccccc3nc12 (stereo unspecified),n,n,n,n,n
C=C(C=O)CC1CC(O)[C@]2(C)OC3CC4OC5C[C@]6(C)O[C@]7(C)CCC8OC9C[C@]%10(C)OC%11C(C)=CC(=O)OC%11CC%10OC9C[C@@H](C)C8OC7CC6O[C@]5(C)CC5OC5C4OC3CC2O1 (stereo partly specified),n,n,n,n,-5.4
Cn1c(O)c(C=NC2CCCCCC2)c(=O)[nH]c1=S,n,n,n,n,-6.4
CCOC(=O)C1=C(N)OC2=C(C(=O)CCC2)C12C(=O)N(C)c1ccccc12 (stereo unspecified),n,n,n,n,n
CC(=O)NNC(=O)CN1C(=O)CN=C(c2ccccc2)c2cc(Br)ccc21,n,n,n,n,n
CCOC(=O)c1c(-n2c(C)cc(/C=C3/C(=O)NC(=O)N(CC)C3=O)c2C)sc2c1CCCC2,n,n,n,n,n
O=C(Nc1cccc(Cl)c1)OC1CN2CCC1CC2 (stereo unspecified),n,n,n,n,n
Cc1cccc(CN2CCCC(C(=O)c3ccc4c(c3)OCO4)C2)n1 (stereo unspecified),n,n,n,n,n
CN1C[C@H](CO)C=C2c3cccc4[nH]cc(c34)C[C@H]21,n,n,35.6,n,n
O=C1OCc2cc(N=Nc3c(O)[nH]c(=O)[nH]c3=O)ccc21,n,n,n,n,n
O=P(Nc1cccc(F)c1)(Oc1ccccc1F)Oc1ccccc1F,n,-8.2,n,n,n
N#CC(C#N)=Cc1cccnc1,n,n,n,n,-4.6
CS(=O)(=O)NNP(=O)(NNS(C)(=O)=O)NC(=O)c1ccccc1,n,n,n,n,n
Oc1ccc(-[n+]2c(-c3ccccc3)cc(-c3ccccc3)cc2-c2ccccc2)cc1,12,-7.2,n,n,-7.9
